For orientation: IC50 means the concentration at which inhibition is half-maximal. Broadly, the inhibition is how much of the control response was suppressed.

The structures appear in SMILES notation. Values joined by “and” are separate entries in the source; they are usually repeats but may differ in a detail not shown here. Identical values can stand only once.

The target of the first test is T1, Renin (Homo sapiens, UniProt P00797).
T1 sequence (P00797 whole entry): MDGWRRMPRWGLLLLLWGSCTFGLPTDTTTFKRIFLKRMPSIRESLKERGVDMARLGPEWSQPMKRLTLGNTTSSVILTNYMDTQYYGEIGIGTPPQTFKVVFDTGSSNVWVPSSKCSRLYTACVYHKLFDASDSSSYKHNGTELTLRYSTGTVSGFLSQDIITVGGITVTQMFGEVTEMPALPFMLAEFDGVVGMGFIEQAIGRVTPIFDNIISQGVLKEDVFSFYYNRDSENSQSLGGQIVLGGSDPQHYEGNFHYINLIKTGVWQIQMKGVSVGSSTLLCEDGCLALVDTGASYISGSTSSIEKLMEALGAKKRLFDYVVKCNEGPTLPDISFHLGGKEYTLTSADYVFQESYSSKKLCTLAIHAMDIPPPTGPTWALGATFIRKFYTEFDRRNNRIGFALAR
Put plainly: Inhibition of human recombinant renin. In a few lines:
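Recombinant human renin (0.05 GU/mL, set to generate 30-40 ng A1/mL per h) incubated with 20 μM human renin substrate stock, pH 5.7 phosphate buffer with BSA, EDTA and PMSF, 1% DMSO final, 37 °C for 1 h; 4 °C blank tubes. RIA (3 h room temperature, γ counting) against standard curve; IC50 reported.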
As for `CC(C)CC(NC(=O)[C@H](Cc1ccccc1)N1Cc2nccn2C1=O)C(=O)N[C@@H](CC1CCCCC1)C(O)C(=O)OC(C)C` (stereo not given in full), the IC50 was determined as 0.1 µM.

Take `CC(C)CC(NC(=O)[C@H](Cc1ccccc1)N1Cc2ccccc2C1=O)C(=O)N[C@@H](CC1CCCCC1)C(O)C(=O)OC(C)C` (stereo not given in full): the 50% inhibitory concentration (IC50) worked out at 0.036 µM.

As to `COC(=O)C(O)[C@H](CC1CCCCC1)NC(=O)C(CC(C)C)NC(=O)[C@H](Cc1ccccc1)N1Cc2ccccc2C1=O` (stereo not given in full), the IC50 amounted to 0.023 µM.

For the molecule `CCC[C@H](NC(=O)[C@H](Cc1ccccc1)N1Cc2ccccc2C1=O)C(=O)N[C@@H](CC1CCCCC1)C(O)C(=O)OC(C)C` (stereo not given in full), the IC50 was determined as 0.0089 µM.

For `COC(=O)C(O)[C@H](CC1CCCCC1)NC(=O)C(Cc1cnc[nH]1)NC(=O)[C@H](Cc1ccccc1)N1Cc2ccccc2C1=O` (stereo not given in full), the IC50 worked out at 0.186 µM.

Regarding `CC(C)CC(NC(=O)[C@H](Cc1ccccc1)N1CC2CCCN2C1=O)C(=O)N[C@@H](CC1CCCCC1)C(O)C(=O)OC(C)C` (stereo not given in full), the IC50 is 0.141 µM.

Regarding `COC(=O)C(O)[C@H](CC1CCCCC1)NC(=O)C(CC(C)C)NC(=O)[C@H](Cc1ccccc1)N1C(=O)c2cccc3cccc(c23)C1=O` (stereo not given in full), the IC50 is 0.391 µM.

Take `CC(C)CC(NC(=O)[C@H](Cc1ccccc1)N1Cc2cccc3cccc(c23)C1=O)C(=O)N[C@@H](CC1CCCCC1)C(O)C(=O)OC(C)C` (stereo not given in full): the concentration for half-maximal inhibition (IC50) turned out to be 0.08 µM.

Consider `COC(=O)C(O)[C@H](CC1CCCCC1)NC(=O)C(CC(C)C)NC(=O)[C@H](Cc1ccccc1)NC(=O)OC(C)(C)C` (stereo not given in full), for which the half-inhibitory concentration (IC50) was 0.008 µM and 0.024 µM.

With `CC(C)CC(NC(=O)[C@H](Cc1ccccc1)N1CCCC1=O)C(=O)N[C@@H](CC1CCCCC1)C(O)C(=O)OC(C)C` (stereo not given in full), the half-maximal inhibitory concentration (IC50) is 0.157 µM.

On to `CCCC[C@H](NC(=O)[C@H](Cc1ccccc1)N1Cc2ccccc2C1=O)C(=O)N[C@@H](CC1CCCCC1)C(O)C(=O)OC(C)C` (stereo not given in full), for which the IC50 came out at 0.016 µM.

`COC(=O)C(O)[C@H](CC1CCCCC1)NC(=O)C(CC(C)C)NC(=O)[C@H](Cc1ccccc1)N1Cc2ncccc2C1=O` (stereo not given in full): the half-inhibitory concentration (IC50) turned out to be 0.207 µM.

Another test addresses T2, Renin (Homo sapiens) (UniProt P00797).
T2 sequence (whole entry): T1 sequence (P00797 whole entry)
The test can be described thus: Inhibition of human recombinant renin at 1 uM.
`COC(=O)C(O)[C@H](CC1CCCCC1)NC(=O)C(CC(C)C)NC(=O)[C@H](Cc1ccccc1)N1C(=O)OC(C)(C)C1C` (stereo not given in full): the inhibition was determined as 76%.

Regarding `COC(=O)C(O)[C@H](CC1CCCCC1)NC(=O)C(CC(C)C)NC(=O)[C@H](Cc1ccccc1)N1CC(C)(C)OC1=O` (stereo not given in full), the inhibition came out at 86.4%.

On to `COC(=O)C(O)[C@H](CC1CCCCC1)NC(=O)C(CC(C)C)NC(=O)[C@H](Cc1ccccc1)N1C(=O)c2ccccc2C1=O` (stereo not given in full), for which the inhibition came out at 45%.

The record behind these values is ChEMBL document CHEMBL1125388, “New modified heterocyclic phenylalanine derivatives. Incorporation into potent inhibitors of human renin” (J Med Chem, 1992).
